Experimental data as given in ChEMBL document CHEMBL6096700, “Modulation of Mitochondria-Endoplasmic Reticulum Contacts (MERCs) by Small Molecules as a New Strategy for Restoring Lipid Metabolism in an Amyotrophic Lateral Sclerosis Model” (J Med Chem, 2025).
Calls of active or inactive are those of the source. Where a SMILES comes first, the peptide text is derived from it. The star is where a group is joined. Cbz = O=C(OCc1ccccc1)*

Legend:
[1] = Modulation of mitochondria-endoplasmic reticulum contacts in human HCT-116 cells expressing MERLIN by BRET assay; format: functional, cell-based
In short: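 MERLIN-HCT116 BRET biosensor cells (RLuc8 donor, mVenus acceptor) seeded at 4500/well for 24 h, then treated with compound overnight. Coelenterazine h 5 μM added for 8 min in the dark, read at RT. BRET = acceptor/donor emission minus RLuc8-only background, with DMSO, RLuc8 and RLuc8-mVenus controls; plates kept if Z'>0.7.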

HCT-116 [2] = assay: Cytotoxicity against human HCT-116 cells assessed as cell viability at 1 uM incubated for 24 hrs by MTT assay; format: toxicity, cell-based; conditions: hct-116, 24 h
In short: (§1)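 HCT116 cells grown in phenol red-free McCoy's 5A with 10% FBS and 1% penicillin/streptomycin. Exposed 24 h to compound at 1, 5 or 10 μM. Viability measured by MTT reduction to formazan read by absorbance, expressed as percent of untreated controls. Safety threshold >80% viability. Mean ± SEM of three independent experiments.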

HCT-116 [3] = assay: Cytotoxicity against human HCT-116 cells assessed as cell viability at 5 uM incubated for 24 hrs by MTT assay; format: toxicity, cell-based; conditions: hct-116, 24 h; in short: as §1
HCT-116 [4] = assay: Induction of extracellular NBD-labeled cholesterol uptake in human HCT-116 cells at 1 uM incubated for 24 hrs followed by NBD-labeled cholesterol addition measured after 1 to 3 hrs by fluorescence based assay; format: functional, cell-based; conditions: time 25-27 hrs
In short: (§2)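 HCT116 cells seeded 24 h at 37 °C, 5% CO2, then treated with compound for 24 h. NBD-cholesterol added for 1 and 3 h. Cells washed three times with PBS, fluorescence read at 469/537 nm, compared with untreated cells. Mean ± SEM of three independent experiments.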

[5] = Permeability of compound incubated for 2.5 hrs by PAMPA; format: ADME
In short: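 PAMPA-BBB: compounds in PBS/EtOH 70:30, pH 7.4, placed in a donor plate over a filter coated with porcine brain lipid in dodecane (20 mg/mL), with phosphate-buffer acceptor. Incubated 2 h 30 min at RT. Acceptor concentration read by absorbance at 2–5 wavelengths, three wells, two runs (mean ± SD). Ten reference drugs; CNS+ if Pe >4.4 × 10–6 cm s–1.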

HCT-116 [6] = assay: Induction of extracellular NBD-labeled cholesterol uptake in human HCT-116 cells at 5 uM incubated for 24 hrs followed by NBD-labeled cholesterol addition measured after 3 hrs by fluorescence based assay; format: functional, cell-based; conditions: time 27.0 hrs; in short: as §2
Lymphoblastoid cell [7] = assay: Induction of extracellular NBD-labeled cholesterol uptake in patient-derived Sporadic ALS lymphoblastoid cells at 5 uM incubated for 24 hrs followed by NBD-labeled cholesterol addition measured after 1 hr by fluorescence based assay; format: functional; conditions: Homo sapiens, time 25.0 hrs
Lymphoblastoid cell [8] = assay: Induction of extracellular NBD-labeled cholesterol uptake in patient-derived C9orf72-mutated familial ALS lymphoblastoid cells at 5 uM incubated for 24 hrs followed by NBD-labeled cholesterol addition measured after 1 hr by fluorescence based assay; format: functional; conditions: Homo sapiens, time 25.0 hrs
Lymphoblastoid cell [9] = assay: Induction of extracellular NBD-labeled cholesterol uptake in patient-derived SOD1 ALS lymphoblastoid cells at 5 uM incubated for 24 hrs followed by NBD-labeled cholesterol addition measured after 1 hr by fluorescence based assay; format: functional; conditions: Homo sapiens, time 25.0 hrs
Lymphoblastoid cell [10] = assay: Induction of cholesteryl ester formation in patient-derived lymphoblastoid cells at 5 uM incubated for 24 hrs by Amplex assay; format: functional, cell-based; conditions: Homo sapiens
In short: (§3)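 Control and sporadic ALS lymphoblastoid cells treated 24 h with compound at 5 μM or vehicle. Lipids extracted from equal cell amounts with chloroform:methanol 2:1 (v/v). Organic phase dried, resuspended in assay buffer, and cholesteryl esters quantified with the Amplex cholesterol kit. Individual values reported.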

Lymphoblastoid cell [11] = assay: Induction of lipid droplet formation in patient-derived lymphoblastoid cells at 5 uM incubated for 24 hrs by LipidTOX Green/DAPI staining based analysis; format: functional; conditions: Homo sapiens
In short: (§4)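 Control and sporadic ALS lymphoblastoid cells treated 24 h with compound at 5 μM or vehicle, fixed in 4% PFA, washed in PBS. Lipid droplets stained 2 h with LipidTOX Green, nuclei with DAPI. Confocal imaging and image-based quantification of >100 cells per condition; mean ± SEM.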

Lymphoblastoid cell [12] = assay: Induction of cholesteryl ester formation in patient-derived Sporadic ALS lymphoblastoid cells at 5 uM incubated for 24 hrs by Amplex assay; format: functional, cell-based; conditions: Homo sapiens; in short: as §3
Lymphoblastoid cell [13] = assay: Induction of lipid droplet formation in patient-derived Sporadic ALS lymphoblastoid cells at 5 uM incubated for 24 hrs by LipidTOX Green/DAPI staining based analysis; format: functional; conditions: Homo sapiens; in short: as §4
Lymphoblastoid cell [14] = assay: Induction of extracellular NBD-labeled cholesterol uptake in patient-derived Sporadic ALS lymphoblastoid cells at 5 uM incubated for 24 hrs followed by NBD-labeled cholesterol addition measured after 1 hr in presence of SSO by fluorescence based assay; format: functional; conditions: Homo sapiens, time 25.0 hrs
In short: (§5)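 Lymphoblastoid lines from controls (C100, C112) and sporadic ALS patients (E2, E4) treated 24 h with compound at 5 μM. BLT1, SSO or EZE (10 μM) added 15 min before NBD-cholesterol, which was left for 1 h. Cells washed three times with PBS, fluorescence read at 469/537 nm. Run in triplicate; mean ± SEM.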

Lymphoblastoid cell [15] = assay: Induction of extracellular NBD-labeled cholesterol uptake in patient-derived Sporadic ALS lymphoblastoid cells at 5 uM incubated for 24 hrs followed by NBD-labeled cholesterol addition measured after 1 hr in presence of EZE by fluorescence based assay; format: functional; conditions: Homo sapiens, time 25.0 hrs; in short: as §5
Lymphoblastoid cell [16] = assay: Induction of extracellular NBD-labeled cholesterol uptake in patient-derived Sporadic ALS lymphoblastoid cells at 5 uM incubated for 24 hrs followed by NBD-labeled cholesterol addition measured after 1 hr in presence of […] by fluorescence based assay; format: functional; conditions: Homo sapiens, time 25.0 hrs; in short: as §5
Lymphoblastoid cell [17] = assay: Induction of extracellular NBD-labeled cholesterol uptake in patient-derived lymphoblastoid cells at 5 uM incubated for 24 hrs followed by NBD-labeled cholesterol addition measured after 1 hr in presence of SSO by fluorescence based assay; format: functional; conditions: Homo sapiens, time 25.0 hrs
Lymphoblastoid cell [18] = assay: Induction of extracellular NBD-labeled cholesterol uptake in patient-derived lymphoblastoid cells at 5 uM incubated for 24 hrs followed by NBD-labeled cholesterol addition measured after 1 hr in presence of EZE by fluorescence based assay; format: functional; conditions: Homo sapiens, time 25.0 hrs
Lymphoblastoid cell [19] = assay: Induction of extracellular NBD-labeled cholesterol uptake in patient-derived lymphoblastoid cells at 5 uM incubated for 24 hrs followed by NBD-labeled cholesterol addition measured after 1 hr in presence of […] by fluorescence based assay; format: functional; conditions: Homo sapiens, time 25.0 hrs
Lymphoblastoid cell [20] = assay: Improvement in spare respiratory capacity in patient-derived Sporadic ALS lymphoblastoid cells at 5 uM incubated for 24 hrs by Seahorse XF analysis; format: functional, cell-based; conditions: Homo sapiens
In short: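 Control and sALS lymphoblasts plated at 200,000 cells/well on poly-L-lysine and cultured 24 h ± compound (5 μM). Then moved to bicarbonate-free DMEM with 2 mM glutamine, 5 mM glucose, 2% FBS, 1 mM pyruvate and 5 mM HEPES pH 7.4, 1 h without CO2. Seahorse Mito Stress OCR: basal, oligomycin 1 μM, FCCP 3 μM, antimycin/rotenone 2.5 μM each. Four replicates, mean ± SEM.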

Lymphoblastoid cell [21] = assay: Modulation of mitochondria-endoplasmic reticulum contacts in patient-derived Sporadic ALS lymphoblastoid cells at 5 uM incubated for 24 hrs by Seahorse XF analysis; format: functional, cell-based; conditions: Homo sapiens
HCT-116 [22] = assay: Modulation of mitochondria-endoplasmic reticulum contacts in human HCT-116 cells at 25 uM incubated for 1 hr by TEM analysis; format: functional, cell-based
Lymphoblastoid cell [23] = assay: Induction of lipid droplet formation in patient-derived Sporadic ALS lymphoblastoid cells at 5 uM incubated for 24 hrs by TEM analysis; format: functional, cell-based; conditions: Homo sapiens
In short: (§6)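 Control and sporadic ALS lymphoblasts with or without compound (5 μM, 24 h) were fixed 4 h at 4 °C in 4% paraformaldehyde/2.5% glutaraldehyde in 0.1 M phosphate pH 7.3. Postfixed in osmium tetroxide/potassium ferrocyanide, acetone-dehydrated, Spurr-embedded. 60 nm sections stained with lead citrate and imaged by TEM at 80 kV.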

Lymphoblastoid cell [24] = assay: Restoration of mitochondrial cristae structure in patient-derived Sporadic ALS lymphoblastoid cells at 5 uM incubated for 24 hrs by TEM analysis; format: functional, cell-based; conditions: Homo sapiens; in short: as §6

N#Cc1ccc(NC(=O)c2cc(Cl)ccc2O)cc1
EC50 [1]: 9.7 µM | Activity (HCT-116 [2]): Non-toxic | Activity (HCT-116 [3]): Non-toxic | Activity (HCT-116 [4]): inactive | permeability [5]: Permeable

O=C(Nc1ccc([N+](=O)[O-])cc1Cl)c1cc(Cl)ccc1O [NICLOSAMIDE]
EC50 [1]: 5.68 µM | Activity (HCT-116 [2]): Non-toxic | Activity (HCT-116 [4]): inactive

O=C(Nc1ccc([N+](=O)[O-])cc1)c1cccc2ccccc12
EC50 [1]: 21.7 µM

O=C(Nc1cccc([N+](=O)[O-])c1)c1cc(Cl)ccc1O
EC50 [1]: 8.32 µM | Activity (HCT-116 [2]): Non-toxic | Activity (HCT-116 [3]): Non-toxic | Activity (HCT-116 [4]): inactive | permeability [5]: Permeable

O=C(Nc1ccccc1)c1cc(Cl)ccc1O
Activity (HCT-116 [2]): Non-toxic | Activity (HCT-116 [3]): Non-toxic | Activity (HCT-116 [4]): inactive | Activity (HCT-116 [6]): Active | Activity (Lymphoblastoid cell [7]): Active | Activity (Lymphoblastoid cell [8]): Active | Activity (Lymphoblastoid cell [9]): inactive | Activity (Lymphoblastoid cell [10]): Active | Activity (Lymphoblastoid cell [11]): Active | Activity (Lymphoblastoid cell [12]): Active | Activity (Lymphoblastoid cell [13]): Active | Activity (Lymphoblastoid cell [14]): Active | Activity (Lymphoblastoid cell [15]): Active | Activity (Lymphoblastoid cell [16]): Not active; The Result Suggests That Cell Surface Hdl Scavenger Receptor B, Type 1 (Sr-B1) May Be Involved In Mechanism Of Action | Activity (Lymphoblastoid cell [17]): Active | Activity (Lymphoblastoid cell [18]): Active | Activity (Lymphoblastoid cell [19]): Not active; The Result Suggests That Cell Surface Hdl Scavenger Receptor B, Type 1 (Sr-B1) May Be Involved In Mechanism Of Action | Activity (Lymphoblastoid cell [20]): Active | Activity (Lymphoblastoid cell [21]): Active | Activity (HCT-116 [22]): Active | Activity (Lymphoblastoid cell [23]): Active | Activity (Lymphoblastoid cell [24]): Active | permeability [5]: Permeable

O=C(Nc1ccc([N+](=O)[O-])cc1Cl)c1cccc2ccccc12
EC50 [1]: 3.34 µM

O=C(Nc1ccc([N+](=O)[O-])cc1F)c1cc(Cl)ccc1O
EC50 [1]: 5.64 µM | Activity (HCT-116 [2]): Non-toxic | Activity (HCT-116 [4]): inactive

O=C(Nc1ccc(F)cc1)c1cc(Cl)ccc1O
EC50 [1]: 20.2 µM

CNC(=O)c1ccc(NC(=O)c2cc(Cl)ccc2O)cc1
EC50 [1]: 10.2 µM

CC(C)C[C@@H](C=O)NC(=O)[C@H](CC(C)C)NC(=O)[C@H](CC(C)C)NC(=O)OCc1ccccc1 [MG-132] (Cbz-Leu-Leu-Leu-aldehyde)
EC50 [1]: 13.7 µM

O=C(Nc1ccc([N+](=O)[O-])cc1)c1cc(Cl)ccc1O
EC50 [1]: 2.44 µM | Activity (HCT-116 [4]): inactive | permeability [5]: Permeable
